According to ChEMBL document CHEMBL5120934, “Development of Urea-Bond-Containing Michael Acceptors as Antitrypanosomal Agents Targeting Rhodesain” (ACS Med Chem Lett, 2022):

Key:
[1] = biological target: Rhodesain (Trypanosoma brucei rhodesiense) (UniProt Q95PM0); assay: Inhibition of Trypanosoma brucei rhodesiense rhodesain at 0.1 uM using Cbz-Phe-Arg-AMC as fluorogenic substrate measured for 10 mins every 30 seconds by fluorescence microplate reader assay
Outline: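 Single-concentration fluorogenic screen against rhodesain with the substrate Cbz-Phe-Arg-AMC, each compound at 0.1 μM. DMSO served as the negative control and E-64 as the positive control. The read-out was percentage inhibition.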

[2] = biological target: Rhodesain (Trypanosoma brucei rhodesiense) (UniProt Q95PM0); assay: Binding affinity to recombinant Trypanosoma brucei rhodesiense rhodesain assessed as Kinact using Cbz-Phe-Arg-AMC as fluorogenic substrate measured for 10 mins every 30 seconds by fluorescence microplate reader assay
Outline: (§1)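 Rhodesain activity was followed fluorogenically with the substrate Cbz-Phe-Arg-AMC. Inhibitors were serially diluted and assayed down to the concentration giving minimal inhibition. Irreversible inhibition was characterized by Ki and kinact (the rate of covalent E-I complex formation), and k2nd was calculated as kinact/Ki.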

[3] = biological target: Replicase polyprotein 1ab (Severe acute respiratory syndrome coronavirus 2) (UniProt P0DTD1); assay: Inhibition of C-terminal His-tagged SARS-CoV-2 MPro expressed in Escherichia coli BL21(DE3) at 100 uM using Dabcyl-KTSAVLQSGFRKME-Edans as fluorogenic substrate incubated for 10 mins by FRET assay
Outline: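 Single-concentration preliminary screen of viral main protease at 100 μM. Read-out is percentage inhibition of protease activity. No follow-up dilution series or mode-of-inhibition kinetics were run.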

[4] = biological target: Rhodesain (Trypanosoma brucei rhodesiense) (UniProt Q95PM0); assay: Binding affinity to recombinant Trypanosoma brucei rhodesiense rhodesain assessed as binding constant measured at second inhibition step using Cbz-Phe-Arg-AMC as fluorogenic substrate measured for 10 mins every 30 seconds by fluorescence microplate reader assay; outline: as §1
Trypanosoma brucei = assay: Antitrypanosomal activity against bloodstream form of Trypanosoma brucei; assay type: functional; conditions: read-out: ED50 (the source's name)
[5] = biological target: Rhodesain (Trypanosoma brucei rhodesiense) (UniProt Q95PM0); assay: Inhibition of Trypanosoma brucei rhodesiense rhodesain expressed in pichia pastoris assessed as binding constant measured at second inhibition step using Z-Phe-Arg-N-methylcoumarin as substrate by fluorometric assay

Chain of Rhodesain (Trypanosoma brucei rhodesiense) (Q95PM0 1-450): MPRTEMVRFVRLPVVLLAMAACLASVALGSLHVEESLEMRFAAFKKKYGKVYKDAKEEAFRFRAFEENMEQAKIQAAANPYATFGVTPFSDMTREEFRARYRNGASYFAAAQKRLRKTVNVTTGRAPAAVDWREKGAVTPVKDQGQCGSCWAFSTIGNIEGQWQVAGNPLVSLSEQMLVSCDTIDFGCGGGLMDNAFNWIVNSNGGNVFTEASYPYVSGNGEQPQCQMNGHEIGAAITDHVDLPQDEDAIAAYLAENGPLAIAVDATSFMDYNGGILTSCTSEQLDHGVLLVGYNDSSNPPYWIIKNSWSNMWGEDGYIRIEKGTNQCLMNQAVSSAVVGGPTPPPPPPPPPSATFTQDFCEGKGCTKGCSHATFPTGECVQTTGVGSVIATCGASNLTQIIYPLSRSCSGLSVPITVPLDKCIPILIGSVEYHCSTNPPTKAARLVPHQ

Row | SMILES | inhibition [1] | Kinact [2] | inhibition [3] | K [4] | EC50 (Trypanosoma brucei) | K [5]
1 | CC(=O)/C=C/[C@H](CCc1ccccc1)NC(=O)[C@H](Cc1ccccc1)NC(=O)Nc1ccc(F)cc1 | > 80% | 0.0021 min⁻¹ | 33% | – | – | –
2 | CC(=O)/C=C/[C@H](CCc1ccccc1)NC(=O)[C@H](Cc1ccccc1)NC(=O)Nc1cccc2ccccc12 | > 80% | 0.0084 min⁻¹ | 33% | – | – | –
3 | CC(=O)/C=C/[C@H](CCc1ccccc1)NC(=O)[C@H](Cc1ccccc1)NC(=O)Nc1ccccc1 | > 80% | 0.0021 min⁻¹ | 33% | 16700 10^3/M/min | – | –
4 | CC(=O)/C=C/[C@H](CCc1ccccc1)NC(=O)[C@H](Cc1ccccc1)NC(=O)Nc1ccc(C)cc1 | > 80% | 0.0023 min⁻¹ | 33% | 10400 10^3/M/min | – | –
5 | CC(=O)/C=C/[C@H](CCc1ccccc1)NC(=O)[C@H](Cc1ccccc1)NC(=O)Nc1ccc(Cl)cc1 | > 80% | 0.0023 min⁻¹ | 33% | – | – | –
6 | CC(=O)/C=C/[C@H](CCc1ccccc1)NC(=O)[C@H](CC(C)C)NC(=O)Nc1ccc(Cl)cc1C | – | 0.0123 min⁻¹ | – | 14000 10^3/M/min | – | –
7 | CC(=O)/C=C/[C@H](CCc1ccccc1)NC(=O)[C@H](Cc1ccccc1)NC(=O)Nc1c(F)cccc1F | > 80% | 0.0022 min⁻¹ | 33% | – | – | –
8 | COc1ccc(NC(=O)N[C@@H](Cc2ccccc2)C(=O)N[C@H](/C=C/C(C)=O)CCc2ccccc2)cc1 | > 80% | 0.0059 min⁻¹ | 33% | – | – | –
9 | CN1CCN(C(=O)N[C@@H](Cc2ccccc2)C(=O)N[C@H](/C=C/S(=O)(=O)c2ccccc2)CCc2ccccc2)CC1 [K-777] | – | – | – | – | 900 nM | 9000 10^3/M/min
10 | CC(=O)/C=C/[C@H](CCc1ccccc1)NC(=O)[C@H](Cc1ccccc1)NC(=O)Nc1ccc(Cl)cc1C | > 80% | 0.0053 min⁻¹ | 33% | 14700 10^3/M/min | – | –
11 | CC(=O)/C=C/[C@H](CCc1ccccc1)NC(=O)[C@H](CC(C)C)NC(=O)Nc1ccc(C)cc1 | – | 0.0042 min⁻¹ | – | 10400 10^3/M/min | – | –
12 | CC(=O)/C=C/[C@H](CCc1ccccc1)NC(=O)[C@H](Cc1ccccc1)NC(=O)Nc1ccc(Cl)cc1C(F)(F)F | > 80% | 0.006 min⁻¹ | 33% | – | – | –
